Measured values taken from paper PMC2193166 (The Journal of Experimental Medicine, 2000).
Values belong to the compound of their own block, whether it stands above or below them. No end group written: not given here. *: point of attachment. 125I = [125I]*

Assays:
B/A254 = B/A254 (Homo sapiens, UniProt P25090+Q15722); assay: ^3H-LTB4 binding, B/A254-transfected HEK293 cells
human PMNs = assay: Human PMN chemotaxis, 48-well microchamber; assay type: cell-based
Outline: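 Freshly isolated human PMNs were preincubated with vehicle or test compound (10 nM) for 30 min at 37°C and loaded at 5 × 10^4/well into the upper wells of a 48-well chamber fitted with an uncoated 5-μm polycarbonate membrane. The lower wells held peptide (1 nM), test compound, or vehicle (RPMI, 0.1% ethanol). After 60 min at 37°C, migrated cells were Diff-Quik stained and counted by light microscopy. Migration index was chemoattractant over vehicle; three donors.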

PMNs = assay: Direct binding of ^125I-labeled MHC binding peptide with PMNs; parameters: species or system human; details: n = 3, data not shown
ALXR = biological target: T1, ALXR (Homo sapiens, UniProt P25090); details: cited from earlier work
T1 sequence (P25090 1-351): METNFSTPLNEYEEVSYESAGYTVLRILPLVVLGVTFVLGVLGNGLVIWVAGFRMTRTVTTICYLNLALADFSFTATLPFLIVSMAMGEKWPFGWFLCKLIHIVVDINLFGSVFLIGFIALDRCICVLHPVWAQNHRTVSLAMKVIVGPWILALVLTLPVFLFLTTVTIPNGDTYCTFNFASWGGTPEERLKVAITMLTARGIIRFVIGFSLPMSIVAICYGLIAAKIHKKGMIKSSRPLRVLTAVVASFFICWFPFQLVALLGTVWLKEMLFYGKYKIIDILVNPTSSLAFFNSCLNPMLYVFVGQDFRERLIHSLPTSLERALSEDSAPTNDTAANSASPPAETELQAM

specific ^3H-LTB4 binding (in words) (B/A254): failed to specifically bind
Compound: CCCCC/C=C\C[C@@H](O)/C=C/C=C\C=C\[C@@H](O)CCCC(=O)O [^3H-LTB4, [5,6,8,9,11,12, 14,15-^3H]-LTB4]

specific binding to PMNs (PMNs): nor did it show specific binding
Compound: ^125I-labeled peptide: MHC binding peptide iodinated at the Tyr residue (MY(125I)FINILTL)
PMN chemotaxis (in words) (human PMNs): did not promote PMN chemotaxis

Compound: serum amyloid protein A [SAA]
concentration required to evoke responses (ALXR): micromolar
